Measurements reported in ChEMBL document CHEMBL3351323, “Exploitation of cholane scaffold for the discovery of potent and selective farnesoid X receptor (FXR) and G-protein coupled bile acid receptor 1 (GP-BAR1) ligands” (J Med Chem, 2014).
Activity calls are given as the source filed them. The calls are words filed in the database; no cut-off is given here.

Columns and labels:
[1] = target: T1, Bile acid receptor (Homo sapiens) (UniProt Q96RI1); experiment: Agonist activity at FXR in human HepG2 cells assessed as increase in SHP mRNA expression at 10 uM by RT-PCR method; assay type: cell-based
T1 sequence (whole entry): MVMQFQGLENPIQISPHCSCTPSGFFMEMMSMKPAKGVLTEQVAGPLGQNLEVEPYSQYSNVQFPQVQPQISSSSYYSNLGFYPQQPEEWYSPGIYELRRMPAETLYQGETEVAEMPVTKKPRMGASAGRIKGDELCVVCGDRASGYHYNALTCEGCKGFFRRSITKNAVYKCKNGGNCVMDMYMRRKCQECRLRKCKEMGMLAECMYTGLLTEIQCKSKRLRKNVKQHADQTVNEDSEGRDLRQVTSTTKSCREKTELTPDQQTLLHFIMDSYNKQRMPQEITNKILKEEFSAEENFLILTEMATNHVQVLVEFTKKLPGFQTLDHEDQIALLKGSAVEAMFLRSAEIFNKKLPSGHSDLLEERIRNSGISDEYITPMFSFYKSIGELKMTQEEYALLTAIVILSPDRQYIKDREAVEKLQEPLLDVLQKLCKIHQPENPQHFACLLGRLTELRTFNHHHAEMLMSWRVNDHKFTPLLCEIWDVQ
Summary of the method: (§1)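 HepG2 cells treated at 10 μM. TRIzol RNA was DNase-treated and reverse transcribed with random primers, then SYBR real-time PCR run in triplicate (40 cycles, 95 °C/60 °C). Values normalized to GAPDH and expressed relative to untreated cells set to 1.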

[2] = target: T2, Glucocorticoid receptor (Homo sapiens) (UniProt P04150); experiment: Agonist activity at GCR (unknown origin) in human HepG2 cells assessed as receptor transactivation at 10 uM incubated for 18 hrs by Gal4 luciferase reporter gene assay; assay type: cell-based
T2 sequence (whole entry): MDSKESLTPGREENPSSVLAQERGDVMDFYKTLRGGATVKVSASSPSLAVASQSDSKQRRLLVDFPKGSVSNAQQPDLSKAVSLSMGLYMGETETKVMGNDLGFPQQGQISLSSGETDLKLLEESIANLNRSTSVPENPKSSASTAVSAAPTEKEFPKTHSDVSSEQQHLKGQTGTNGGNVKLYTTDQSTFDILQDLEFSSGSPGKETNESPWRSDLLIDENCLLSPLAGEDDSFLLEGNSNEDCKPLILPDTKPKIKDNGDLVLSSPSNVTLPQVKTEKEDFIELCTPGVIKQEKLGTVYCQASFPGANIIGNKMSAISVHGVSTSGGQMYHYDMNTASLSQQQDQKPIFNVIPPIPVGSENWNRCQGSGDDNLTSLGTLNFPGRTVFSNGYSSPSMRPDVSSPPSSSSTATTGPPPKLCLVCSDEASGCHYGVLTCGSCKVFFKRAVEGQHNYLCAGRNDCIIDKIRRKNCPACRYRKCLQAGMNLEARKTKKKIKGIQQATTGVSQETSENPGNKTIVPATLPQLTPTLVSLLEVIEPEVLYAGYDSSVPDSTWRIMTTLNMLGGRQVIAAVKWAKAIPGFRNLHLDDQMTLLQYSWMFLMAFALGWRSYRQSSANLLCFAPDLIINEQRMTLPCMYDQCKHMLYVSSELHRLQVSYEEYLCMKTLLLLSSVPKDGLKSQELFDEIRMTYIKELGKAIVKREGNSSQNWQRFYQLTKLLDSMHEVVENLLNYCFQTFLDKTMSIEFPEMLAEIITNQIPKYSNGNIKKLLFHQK
Summary of the method: (§2)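 HepG2 cells transfected with a GAL4-UAS luciferase reporter, Renilla vector and GAL4 DNA-binding domain fusions of the GR, LXR or PPARγ ligand-binding domain; 48 h later stimulated 18 h at 10 μM beside the matching reference agonist (dexamethasone, GW3965, rosiglitazone). Three experiments, mean ± SE.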

[3] = target: T3, G-protein coupled bile acid receptor 1 (Mus musculus) (UniProt Q80SS6); experiment: Agonist activity at GP-BAR1 in mouse GLUTag cells assessed as increase in pro-glucagon mRNA expression at 10 uM by RT-PCR method; assay type: cell-based
T3 sequence (whole entry): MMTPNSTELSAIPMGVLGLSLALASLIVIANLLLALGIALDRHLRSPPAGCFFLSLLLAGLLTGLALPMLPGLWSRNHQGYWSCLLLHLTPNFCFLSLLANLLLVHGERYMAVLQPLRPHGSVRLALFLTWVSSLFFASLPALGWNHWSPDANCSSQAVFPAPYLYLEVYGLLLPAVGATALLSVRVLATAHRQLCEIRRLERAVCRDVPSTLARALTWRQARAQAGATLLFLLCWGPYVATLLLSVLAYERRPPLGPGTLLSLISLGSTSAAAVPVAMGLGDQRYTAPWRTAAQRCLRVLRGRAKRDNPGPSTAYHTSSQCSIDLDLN
Summary of the method: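 Murine GLUTag enteroendocrine cells (D-MEM, 10% FBS) treated at 10 μM. Pro-glucagon mRNA measured by SYBR real-time PCR in triplicate, normalized to GAPDH and expressed relative to untreated cells set to 1.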

[4] = target: T4, Peroxisome proliferator-activated receptor gamma (Homo sapiens) (UniProt P37231); experiment: Agonist activity at PPARgamma (unknown origin) in human HepG2 cells assessed as receptor transactivation at 10 uM incubated for 18 hrs by Gal4 luciferase reporter gene assay; assay type: cell-based; summary of the method: as §2
T4 sequence (whole entry): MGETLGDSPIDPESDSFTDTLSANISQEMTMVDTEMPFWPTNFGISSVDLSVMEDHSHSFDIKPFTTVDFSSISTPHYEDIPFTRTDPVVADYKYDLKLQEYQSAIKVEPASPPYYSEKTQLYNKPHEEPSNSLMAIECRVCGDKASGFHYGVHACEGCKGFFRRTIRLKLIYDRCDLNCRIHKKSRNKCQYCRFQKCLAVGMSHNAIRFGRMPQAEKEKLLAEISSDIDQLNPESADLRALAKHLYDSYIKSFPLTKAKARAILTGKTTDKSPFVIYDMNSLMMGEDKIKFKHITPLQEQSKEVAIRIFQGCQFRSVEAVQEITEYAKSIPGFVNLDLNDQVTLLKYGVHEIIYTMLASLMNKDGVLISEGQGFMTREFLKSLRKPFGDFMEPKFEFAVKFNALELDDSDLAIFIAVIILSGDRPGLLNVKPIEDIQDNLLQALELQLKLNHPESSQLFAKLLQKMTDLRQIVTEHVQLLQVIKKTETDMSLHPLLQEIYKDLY

[5] = target: Liver X receptor (Homo sapiens) (UniProt Q13133+P55055); experiment: Agonist activity at LXR (unknown origin) in human HepG2 cells assessed as receptor transactivation at 10 uM incubated for 18 hrs by Gal4 luciferase reporter gene assay; assay type: cell-based; summary of the method: as §2
Bile acid receptor = target: T5, Bile acid receptor (Homo sapiens, UniProt Q96RI1); experiment: Agonist activity at FXR (unknown origin) expressed in human HepG2 cells assessed as receptor transactivation at 100 nM to 50 uM […] by FXR response element driven HSP27-TK-luciferase reporter gene assay; assay type: cell-based
T5 sequence (Q96RI1 whole entry): T1 sequence (whole entry)

[6] = target: T6, G-protein coupled bile acid receptor 1 (Homo sapiens, UniProt Q8TDU6); experiment: Agonist activity at GP-BAR1 (unknown origin) in human HEK293 cells assessed as receptor transactivation at 100 nM to 50 uM […] by CRE-driven luciferase reporter gene assay; assay type: functional, cell-based
T6 sequence (Q8TDU6 whole entry): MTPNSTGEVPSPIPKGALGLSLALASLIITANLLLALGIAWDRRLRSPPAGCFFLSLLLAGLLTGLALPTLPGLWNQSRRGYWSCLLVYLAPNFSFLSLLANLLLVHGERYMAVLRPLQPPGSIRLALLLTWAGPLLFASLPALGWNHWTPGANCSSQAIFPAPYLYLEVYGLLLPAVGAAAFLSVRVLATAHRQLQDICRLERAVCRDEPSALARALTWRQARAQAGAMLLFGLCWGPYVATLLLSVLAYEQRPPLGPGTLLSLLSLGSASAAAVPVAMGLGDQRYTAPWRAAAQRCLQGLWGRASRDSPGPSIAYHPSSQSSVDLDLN

[7] = target: T7, Nuclear receptor subfamily 1 group I member 2 (Homo sapiens, UniProt O75469); experiment: Agonist activity at PXR (unknown origin) in human HepG2 cells co-transfcted with RXR assessed as receptor transactivation at 10 uM incubated for 18 hrs by CYP3A4 promoter-TKLuc luciferase reporter gene assay; details: hepg2, 18 h
T7 sequence (O75469 whole entry): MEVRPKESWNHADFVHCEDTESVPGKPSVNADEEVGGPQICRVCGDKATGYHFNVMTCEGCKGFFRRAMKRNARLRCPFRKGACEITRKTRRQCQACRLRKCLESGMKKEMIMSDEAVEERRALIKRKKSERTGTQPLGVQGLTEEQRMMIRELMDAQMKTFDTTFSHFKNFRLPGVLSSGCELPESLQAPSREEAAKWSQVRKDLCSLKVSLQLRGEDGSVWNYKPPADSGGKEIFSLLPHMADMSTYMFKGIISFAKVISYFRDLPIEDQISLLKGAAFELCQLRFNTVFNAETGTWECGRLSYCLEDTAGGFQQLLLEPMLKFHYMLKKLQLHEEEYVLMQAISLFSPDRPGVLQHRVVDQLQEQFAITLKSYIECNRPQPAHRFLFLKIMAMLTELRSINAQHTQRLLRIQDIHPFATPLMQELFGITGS

[8] = target: T1, Bile acid receptor (Homo sapiens); experiment: Agonist activity at FXR in human HepG2 cells assessed as increase in BSEP mRNA expression at 10 uM by RT-PCR method; assay type: cell-based; summary of the method: as §1
[9] = target: T1, Bile acid receptor (Homo sapiens); experiment: Agonist activity at FXR in human HepG2 cells assessed as increase in OSTalpha mRNA expression at 10 uM by RT-PCR method; assay type: cell-based; summary of the method: as §1
[10] = target: T8, G-protein coupled bile acid receptor 1 (Homo sapiens) (UniProt Q8TDU6); experiment: Agonist activity at GP-BAR1 in human THP1 cells assessed as increase in cAMP level at 10 uM by enzyme immunoassay; assay type: functional, cell-based; details: THP-1
T8 sequence (whole entry): T6 sequence (Q8TDU6 whole entry)
Summary of the method: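 THP-1 monocytes serum-starved overnight, then stimulated 30 min at 10 μM, with forskolin 10 μM as reference. cAMP measured by direct cAMP enzyme immunoassay. Three experiments, mean ± SE.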

| SMILES | Activity [1] | Activity [2] | Activity [3] | Activity [4] | Activity [5] | EC50 (Bile acid receptor; read-out: EC50) [µM] | EC50 ([6]; hek293) | Activity [7] | Activity [8] | Activity [9] | Activity [10] | EC50 (Bile acid receptor; hepg2) | EC50 ([6]; read-out: EC50) [µM] |
| --- | --- | --- | --- | --- | --- | --- | --- | --- | --- | --- | --- | --- | --- |
| C[C@H](CCCOS(=O)(=O)[O-])[C@H]1CC[C@H]2[C@@H]3[C@H](O)C[C@@H]4CCCC[C@]4(C)[C@H]3CC[C@]12C.[Na+] | Active | inactive | inactive | inactive | inactive | 9 | Not Active | Active | Active | Active |  |  |  |
| CC[C@H]1[C@@H](O)[C@@H]2[C@H](CC[C@]3(C)[C@@H]([C@H](C)CCO)CC[C@@H]23)[C@@]2(C)CC[C@@H](O)C[C@@H]12 | Active | inactive | Active | inactive | inactive |  |  | Active | Active | Active | Active |  |  |
| CC[C@@H]1[C@H](O)[C@@H]2[C@H](CC[C@]3(C)[C@@H]([C@H](C)CCCO)CC[C@@H]23)[C@@]2(C)CC[C@@H](O)C[C@@H]12 |  | inactive | Active | inactive | inactive |  |  | Active |  |  | Active | Not Active | 1.03 |
